Data reported in ChEMBL document CHEMBL1128196, “Topographical modification of melanotropin peptide analogues with beta-methyltryptophan isomers at position 9 leads to differential potencies and prolonged biological activities” (J Med Chem, 1995).

Assays:
[1] = target: T1, Melanocyte-stimulating hormone receptor (Homo sapiens, UniProt Q01726); test: Effective concentration against Melanocortin 1 receptor transfected into L-cells was determined by concentration of peptide for 50% maximal cAMP generation; format: functional
In short: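 Human MC1R stably transfected into mouse L-cells, grown to confluence. Stopped with ice-cold ethanol. cAMP in the dried supernatant measured by competitive binding kit. Value is concentration for 50% maximal cAMP generation; n = 4.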

[2] = target: T1, Melanocyte-stimulating hormone receptor; test: The concentration that inhibits 50% specific binding was determined against the Melanocortin 1 receptor
In short: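 Cloned human MC1R stably expressed in L-cells, grown to confluence. Cells washed in binding buffer (MEM, 25 mM HEPES pH 7.4, 0.2% BSA, phenanthroline, leupeptin, bacitracin). Cells washed, lysed in NaOH/Triton, gamma counted.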

[3] = Relative rate determined by setting MTII equal to 1 and dividing the apparent k-1 by the MTII value; format: ADME
[4] = target: Melanocortin 1 receptor (Rana pipiens); test: Effective concentration for the effect of Melanocortin 1 receptor in the frog skin.

T1 sequence (Q01726 whole entry): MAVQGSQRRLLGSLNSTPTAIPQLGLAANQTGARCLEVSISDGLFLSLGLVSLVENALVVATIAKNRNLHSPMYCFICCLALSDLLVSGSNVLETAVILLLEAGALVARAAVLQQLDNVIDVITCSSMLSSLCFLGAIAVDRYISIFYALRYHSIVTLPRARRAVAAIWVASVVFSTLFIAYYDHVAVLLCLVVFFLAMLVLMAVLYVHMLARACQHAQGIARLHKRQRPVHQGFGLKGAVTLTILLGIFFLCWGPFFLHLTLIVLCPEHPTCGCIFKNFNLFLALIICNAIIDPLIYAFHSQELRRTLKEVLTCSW

SMILES	EC50 [1] [nM]	IC50 [2] [nM]	Relative dissociation rate [3]	EC50 [4] [nM]
CCCC[C@H](NC(C)=O)C(=O)N[C@@H](CC(=O)O)C(=O)N[C@@H](Cc1c[nH]cn1)C(=O)N[C@@H](Cc1ccccc1)C(=O)N[C@@H](CCCN=C(N)N)C(=O)N[C@@H](C(=O)N[C@@H](CCCCN)C(N)=O)[C@H](C)c1c[nH]c2ccccc12	0.4	2	2.33	
CCCC[C@H](NC(C)=O)C(=O)N[C@H]1CC(=O)NCCCCC(C(N)=O)NC(=O)C([C@H](C)c2c[nH]c3ccccc23)NC(=O)[C@H](CCCN=C(N)N)NC(=O)C(Cc2ccccc2)NC(=O)[C@H](Cc2c[nH]cn2)NC1=O (single isomer, unassigned)	3	15	2.5	28.6
CCCC[C@H](NC(C)=O)C(=O)N[C@H]1CC(=O)NCCCCC(C(N)=O)NC(=O)C([C@@H](C)c2c[nH]c3ccccc23)NC(=O)[C@H](CCCN=C(N)N)NC(=O)C(Cc2ccccc2)NC(=O)[C@H](Cc2c[nH]cn2)NC1=O (single isomer, unassigned)	0.3	0.5	0.75	0.44
CCCC[C@H](NC(C)=O)C(=O)N[C@H]1CC(=O)NCCCCC(C(N)=O)NC(=O)[C@@H]([C@@H](C)c2c[nH]c3ccccc23)NC(=O)[C@H](CCCN=C(N)N)NC(=O)C(Cc2ccccc2)NC(=O)[C@H](Cc2c[nH]cn2)NC1=O (single isomer, unassigned)	1	3	2.58	0.06
